Results published in ChEMBL document CHEMBL4334439, “Discovery, Optimization, and Target Identification of Novel Potent Broad-Spectrum Antiviral Inhibitors” (J Med Chem, 2019).
Active and inactive are the calls of the source. No cut-off for these calls is given here.

Columns and labels:
Hepatitis C virus [1] = assay: Antiviral activity against HCV JFH-1 harboring K78E/E2-G451R/NS3-M260K/NS5A-T462I mutant infected in human Huh7.5.1 cells after 2 days by renilla luciferase reporter gene assay; format: functional, organism-based, Hepacivirus hominis; details: JFH-1, Huh-7.5.1, 48 h
In short: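 Renilla luciferase reporter HCVcc (hRluc inserted in NS5A, aa 399/400) came from electroporated Huh7.5.1 supernatant. Virus plus serially diluted compound (top 30 or 6 μM) was added to Huh7.5.1 cells (1×10^4/well) and luminescence read. EC50 is 50% luminescence reduction.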

[2] = molecular target: T1, Sialate O-acetylesterase (Homo sapiens) (UniProt Q9HAT2); assay: Binding affinity to SIAE in human Huh7.5.1 cell lysate infected with HCV at 0.1 to 10 uM incubated for 1 hr followed by 10000 mJ/cm2 UV irradiation for 10 mins and subsequent addition of biotin-N3 measured after 1 hr by ABPP Gel-based by LC/MS/MS analysis; format: subcellular
T1 sequence (whole entry): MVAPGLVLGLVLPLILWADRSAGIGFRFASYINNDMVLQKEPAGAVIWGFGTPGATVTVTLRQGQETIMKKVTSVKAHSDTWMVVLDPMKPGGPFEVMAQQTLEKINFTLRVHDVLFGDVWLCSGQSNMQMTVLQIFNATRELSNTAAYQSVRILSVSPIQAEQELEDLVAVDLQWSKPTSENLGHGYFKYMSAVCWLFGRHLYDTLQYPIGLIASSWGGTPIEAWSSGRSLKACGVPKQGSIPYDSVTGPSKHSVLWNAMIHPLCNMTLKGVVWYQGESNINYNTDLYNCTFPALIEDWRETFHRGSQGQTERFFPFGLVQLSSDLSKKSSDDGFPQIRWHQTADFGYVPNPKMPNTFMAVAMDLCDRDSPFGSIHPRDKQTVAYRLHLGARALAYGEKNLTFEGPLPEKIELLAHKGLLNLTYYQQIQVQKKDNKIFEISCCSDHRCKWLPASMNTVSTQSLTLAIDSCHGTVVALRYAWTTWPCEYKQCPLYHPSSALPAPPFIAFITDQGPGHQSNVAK
In short: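 ABPP: Huh7.5.1 cells HCV-infected 2 days were lysed by sonication in PBS with protease inhibitors (~1.5 mg/ml protein). Photo-probe at 1.0–10.0 μM was UV-crosslinked (350 nm, 10000 mJ/cm2, 10 min), then clicked to biotin-N3 (CuSO4/TBTA/TCEP, 1 h RT). Proteins were precipitated, avidin pull-down, washed with SDS, urea, PBS; LC-MS/MS versus negative-probe, competitor and DMSO groups.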

[3] = Cytotoxicity against HEK293T cells infected with HIV pseudotyped virions assessed as decrease in cell viability after 48 hrs by WST1 assay; format: cell-based, HEK-293T; details: human
In short: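 Cells seeded at 1 × 10^4 per well and cultured overnight at 37 °C, then incubated 48 h with serially diluted compounds. Viability read with WST-1 reagent as absorbance at OD450/OD630.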

[4] = test system: Severe fever with thrombocytopenia syndrome virus; assay: Antiviral activity against SFTSV infected in African green monkey Vero cells assessed as reduction in viral titre measured at 4 days post infection; format: functional; details: 96 h
Zika virus = assay: Antiviral activity against ZIKV infected in human Huh7.5.1 cells assessed as inhibition of viral replication measured after 3 days qRT-PCR analysis; format: functional, organism-based; details: Huh-7.5.1, 72 h
In short: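 Huh7.5.1 cells were infected with DENV II or ZIKV at MOI 0.1 and treated with compound. Viral RNA was quantified by qRT-PCR after 3 days. EC50 is 50% reduction of RNA level.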

Hepatitis C virus [5] = assay: Antiviral activity against GFP-fused HCV JFH-1 harboring K78E/E2-G451R/NS3-M260K/NS5A-T462I mutant infected in human Huh7.5.1 cells assessed as reduction in viral infection at 10 uM preincubated for 2 hrs followed by viral infection and measured after 48 hrs by epifluorescence microscopic analysis relative to control; format: functional, Hepacivirus hominis; design: scale not given: the % may be the effect or the level left
In short: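 Primary screen at 10 μM. Huh7.5.1 cells were pretreated 2 h, then infected with GFP-HCV (MOI 1). GFP intensity was checked by fluorescence microscopy at 48 h. Hits needed over 50% fluorescence decay before dose-response retesting.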

Hepatitis C virus [6] = assay: Antiviral activity against HCV infected in human Huh7.5.1 cells assessed as decrease in viral infection; format: functional, organism-based, Hepacivirus hominis; details: Huh-7.5.1
[7] = Selectivity index, ratio of CC50 for human Caco2 cells to EC50 for MERS-CoV infected in human Caco2 cells; format: toxicity, cell-based; details: read-out: Ratio CC50/EC50

Question: With CCN(CC)c1ccc(Oc2ccc(-c3[nH]c4cccc(F)c4c(=O)c3C)cc2F)cc1 as the molecule, how does the EC50 (Hepatitis C virus [1]) read?
Answer: 0.004 to 0.007 µM

Question: And the Activity [2]?
Answer: Active

Question: What about the CC50 at 48 h [3] of the same molecule?
Answer: > 1.25 µM

Question: What about the EC50 [4] of the same molecule?
Answer: 0.3 µM

Question: What about the EC50 (Zika virus) of the same molecule?
Answer: 0.02 µM

Question: What about the Activity (Hepatitis C virus [5]) of the same molecule?
Answer: >50%

Question: What about the EC50 (Hepatitis C virus [6]) of the same molecule?
Answer: 0.015 µM

Question: What about the selectivity ratio [7] of the same molecule?
Answer: > 7.5
